≈ marks a conversion by molar mass, not a printed value.
Legend:
[1] = test system: Mycobacterium tuberculosis; assay: Antimycobacterial activity against multidrug-resistant Mycobacterium tuberculosis clinical isolate assessed as growth inhibition after 5 days by MTT assay; format: functional; conditions: 120 h
How it was run: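 MTB inoculum made from 20–30-day slant growth in Tween 80/0.2% BSA, adjusted to McFarland No. 1, then diluted in 7H9GC broth (Middlebrook 7H9, glycerol, Casitone, OADC). Final inoculum about 1.2 × 10^6 CFU/mL. Compounds taken from DMSO stock to final 0.4–25 in broth, with a DMSO control. Plates run 5 days at 37 °C, then tetrazolium (MTT)–Tween 80 added for a further 24 h at 37 °C. Read-out is MIC.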

[2] = Selectivity index, ratio of IC50 for mouse J774.1 cells to MIC for multidrug-resistant Mycobacterium tuberculosis clinical isolate; format: functional
How it was run: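 Cytotoxicity: J774.1 macrophages in DMEM with 4 mM L-glutamine and 10% heat-inactivated FCS, seeded at 5 × 10^4/well, attached 48 h at 37 °C, 5% CO2. Exposed 48 h to 12.5–400.0 µM compound or vehicle. MTT at 0.1 mg/mL final for 3 h, formazan dissolved in DMSO/glycine buffer pH 10.5, A560 read. IC50 by linear regression, divided by the MIC against the same MTB strain.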

## Cc1c(/C=N/NC(=O)c2cccnc2)no[n+]1[O-]
[1]
  MIC: > 101 µM

## O=C(N/N=C/c1c(-c2ccccc2)no[n+]1[O-])c1cccnc1
[2]
  Selectivity Index: 10
[1]
  MIC: 20.2 µM (≈ 6.25 µg/mL)

## O=C(N/N=C/c1ccc2no[n+]([O-])c2c1)c1cccnc1
[2]
  Selectivity Index: 1.4
[1]
  MIC: 22.1 µM (≈ 6.26 µg/mL)

## Cc1c(/C=N/NC(=O)c2ccc3c(c2)OCO3)no[n+]1[O-]
[1]
  MIC: > 86.2 µM

## O=C(N/N=C/c1c(-c2ccccc2)no[n+]1[O-])c1ccc2c(c1)OCO2
[1]
  MIC: > 71 µM

## O=C(N/N=C/c1ccc2no[n+]([O-])c2c1)c1ccc2c(c1)OCO2
[1]
  MIC: > 76.7 µM

## Cc1nc2ccccn2c1C(=O)N/N=C/c1no[n+]([O-])c1C
[1]
  MIC: > 83.3 µM

## Cc1nc2ccccn2c1C(=O)N/N=C/c1c(-c2ccccc2)no[n+]1[O-]
[2]
  Selectivity Index: 6.5
[1]
  MIC: 8.6 µM (≈ 3.12 µg/mL)

## Cc1nc2ccccn2c1C(=O)N/N=C/c1ccc2no[n+]([O-])c2c1
[2]
  Selectivity Index: 3.7
[1]
  MIC: 38.6 µM (≈ 13 µg/mL)

## Cc1[nH]cnc1C(=O)N/N=C/c1no[n+]([O-])c1C
[1]
  MIC: > 100 µM

## Cc1[nH]cnc1C(=O)N/N=C/c1c(-c2ccccc2)no[n+]1[O-]
[1]
  MIC: > 80.1 µM

## Cc1[nH]cnc1C(=O)N/N=C/c1ccc2no[n+]([O-])c2c1
[2]
  Selectivity Index: 1.5
[1]
  MIC: 21.9 µM (≈ 6.27 µg/mL)

## Cc1c(/C=N/NC(=O)c2cnn(-c3ccccc3)c2)no[n+]1[O-]
[1]
  MIC: > 80.1 µM

## O=C(N/N=C/c1c(-c2ccccc2)no[n+]1[O-])c1cnn(-c2ccccc2)c1
[1]
  MIC: > 66.8 µM

## O=C(N/N=C/c1ccc2no[n+]([O-])c2c1)c1cnn(-c2ccccc2)c1
[1]
  MIC: > 17.9 µM

## COc1ccc(/C=N/NC(=O)c2no[n+]([O-])c2C)cc1O
[1]
  MIC: > 85.6 µM

## COc1cc(/C=N/NC(=O)c2no[n+]([O-])c2C)ccc1O
[1]
  MIC: > 85.6 µM

## Cc1c(/C=N/NC(=O)c2no[n+]([O-])c2C)no[n+]1[O-]
[1]
  MIC: > 93.6 µM

## Cc1c(C(=O)N/N=C/c2c(-c3ccccc3)no[n+]2[O-])no[n+]1[O-]
[1]
  MIC: > 75.8 µM

## Cc1c(C(=O)N/N=C/c2ccc3no[n+]([O-])c3c2)no[n+]1[O-]
[1]
  MIC: 82.2 µM (≈ 25 µg/mL)

## Cc1c(C(=O)N/N=C/c2ccc(N(C)C)cc2)no[n+]1[O-]
[1]
  MIC: > 86.5 µM

## Cc1c(C(=O)N/N=C/c2ccc(Br)cc2)no[n+]1[O-]
[1]
  MIC: > 74 µM

## Cc1c(C(=O)N/N=C/c2ccco2)no[n+]1[O-]
[1]
  MIC: > 106 µM

## Cc1c(C(=O)N/N=C/c2ccc([N+](=O)[O-])s2)no[n+]1[O-]
[1]
  MIC: 42.1 µM (≈ 12.5 µg/mL)

## Cc1c(C(=O)N/N=C/c2ccc([N+](=O)[O-])o2)no[n+]1[O-]
[1]
  MIC: 44.5 µM (≈ 12.5 µg/mL)

## Cc1c(C(=O)N/N=C/c2ccccc2O)no[n+]1[O-]
[1]
  MIC: > 95.4 µM

## COc1ccc(/C=N/NC(=O)c2no[n+]([O-])c2C)cc1OC
[1]
  MIC: > 81.6 µM

## Cc1c(C(=O)N/N=C/c2ccc3c(c2)OCO3)no[n+]1[O-]
[1]
  MIC: > 86.2 µM

## Cc1c(C(=O)N/N=C/c2ccc(C(=O)O)cc2)no[n+]1[O-]
[1]
  MIC: > 86.2 µM

## Cc1c(C(=O)N/N=C/c2ccc(C(F)(F)F)cc2)no[n+]1[O-]
[1]
  MIC: > 79.6 µM

## O=C(N/N=C/c1ccc2nonc2c1)c1cccnc1
[2]
  Selectivity Index: 5
[1]
  MIC: 46.8 µM (≈ 12.5 µg/mL)

## Cc1c(/C=N/NC(=O)c2ccncc2)no[n+]1[O-]
[1]
  MIC: > 25.4 µM

## O=C(N/N=C/c1ccc2nonc2c1)c1ccncc1
[1]
  MIC: > 93.6 µM

## CC(=O)Nc1ccc(/C=N/NC(=O)c2no[n+]([O-])c2C)cc1
[1]
  MIC: > 82.5 µM

## Cc1c(C(=O)N/N=C/c2ccc([N+](=O)[O-])cc2)no[n+]1[O-]
[1]
  MIC: > 85.9 µM

## Cc1c(C(=O)N/N=C/c2ccccc2)no[n+]1[O-]
[1]
  MIC: > 102 µM

## Cc1c(C(=O)N/N=C/c2cccc(O)c2)no[n+]1[O-]
[1]
  MIC: > 95.4 µM

## COc1cc(/C=N/NC(=O)c2no[n+]([O-])c2C)cc(OC)c1OC
[1]
  MIC: > 74.4 µM

## Cc1c(C(=O)N/N=C/c2ccccn2)no[n+]1[O-]
[1]
  MIC: > 101 µM

## O=C(N/N=C/c1ccc2no[n+]([O-])c2c1)c1ccncc1
[2]
  Selectivity Index: 12
[1]
  MIC: 11 µM (≈ 3.12 µg/mL)

## O=C(N/N=C/c1c(-c2ccccc2)no[n+]1[O-])c1ccncc1
[2]
  Selectivity Index: >40
[1]
  MIC: 10.1 µM (≈ 3.12 µg/mL)

## NNC(=O)c1ccncc1 [ISONIAZID]
[2]
  Selectivity Index: >9
[1]
  MIC: 45.6 µM (≈ 6.25 µg/mL)

From ChEMBL document CHEMBL2331334, “Hybrid furoxanyl N-acylhydrazone derivatives as hits for the development of neglected diseases drug candidates” (Eur J Med Chem, 2013)
